Our source for the fluorescence artifact activation values is PubChem BioAssay AID504382 (The Scripps Research Institute Molecular Screening Center, 2011).

About 460 (18%) of roughly 2,500 compounds were called active. These entries were drawn from the full list. Unmarked numbers belong to inactive results.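 How the source made its calls: active means mean activation above a cutoff of low control average plus 3 SD from the earlier screen (cut at about 12% in these data); inactive means the rest.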

The nature of this test: compound fluorescence interference without thin filaments, confirmation, artefact control for cardiac RTF calcium sensitizer project, biochemical (AID 504382). The conditions noted are these: IANBD fluorescence interference counterscreen, buffer, EC20 Ca2+; at 7.2 µM; active compounds read high. The method in brief:
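Doses – one dose of 7.2 µM, 0.7% DMSO · Buffer or medium – MOPS/KCl/MgCl2/EGTA/NTA/DTT buffer, pH 7.2 · Probe or stimulus – Ca2+ fixed at EC20, 0.472 mM · Measured by – fluorescence intensity, excitation 480 nm, emission 540 nm · Read-out – fluorescence interference versus control range · Timing – 15 min compound exposure at 25 °C · Replication – triplicate wells per compound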
On the technique in general: A counterscreen serves to expose hits that act by an unwanted route or on another target.
Regarding `COc1ccc(N2C(=O)/C(=C/c3ccc(N(C)C)o3)C(=O)NC2=S)cc1`, the fluorescence artifact activation is 92% (active). In the case of `COC(=O)C1=C(c2ccc(F)cc2OCc2ccccc2)C[C@@H]2CC[C@H]1N2C(=O)NCc1ccc(OC)c(OC)c1`, the fluorescence artifact activation was 57% (active). Regarding `N#CC(C#N)=Cc1ccc(C=C(C#N)C#N)cc1`, the fluorescence artifact activation was 0.08%. With `O=C1NC(=O)C(=Cc2cn(CCOc3ccc4c(c3)OCO4)c3ccccc23)C(=O)N1`, the fluorescence artifact activation is 1.05%. As for `Cc1ccc(-n2c(O)c(/C=C/C=Nc3ccccc3)c(=O)[nH]c2=O)cc1`, the figure is 7.82%. With `CNS(=O)(=O)c1ccc(N=Cc2c(O)n(-c3ccccc3)c(=O)[nH]c2=O)cc1`, the fluorescence artifact activation is 8.1%. In the case of `CCOC(=O)c1cc(CC)sc1/N=C/c1c(O)[nH]c(=S)[nH]c1=O` it was 1.47%. For the compound `O=[N+]([O-])c1ccc(N2CCCCCC2)c2nonc12`, the fluorescence artifact activation is 6.24%.

As to `CCn1c(O)c(C=Nc2ccc(N3CCOCC3)cc2)c(=O)n(CC)c1=S`, the fluorescence artifact activation was 23.9% (active). In the case of `CCC(CO)NC(=O)C1C=C2c3cccc4[nH]cc(c34)CC2N(C)C1` (stereo unspecified) it was 1.39%; in that of `Cc1cccc(N2C(=O)NC(=O)/C(=C\c3ccc4c(c3)CCCN4Cc3ccccc3)C2=O)c1`, 0.72%. In the case of `COc1ccc(-n2c(O)c(/C=C/C=Nc3ccccc3)c(=O)[nH]c2=O)cc1` it was -0.12%; in that of `Cc1ccc(N2C(=O)NC(=O)/C(=C\c3ccoc3)C2=O)cc1`, 0.07%.

Consider `C=Cn1ccnc1P(=S)(c1nccn1C=C)c1nccn1C=C`, for which the fluorescence artifact activation is 6.72%. As for `CCN(CC)c1ccc(C=C2C(=O)N(C)C(=S)N(C)C2=O)o1`, the fluorescence artifact activation is -0.01%.

In the case of `COC(=O)C1=C(c2cccc(C#N)c2)C[C@@H]2CC[C@H]1N2C(=O)N1CCOCC1`, the fluorescence artifact activation is 1.36%. Take `Cc1cc(N(CCCl)CCCl)ccc1C=Cc1ccncn1`: the fluorescence artifact activation was 3.44%. `O=c1[nH]c(=O)n(C2CCCCC2)c(O)c1/C=C/C=Nc1ccccc1`: the fluorescence artifact activation was 0.28%. As for `C[C@]12CCC(=O)C=C1CC[C@@H]1[C@@H]2CC[C@]2(C)C(=O)CC[C@@H]12`, the fluorescence artifact activation was 0.01%. Consider `C#C[C@]1(O)CC[C@H]2[C@@H]3CCC4=Cc5nc6nc7ccccc7n6cc5C[C@]4(C)[C@H]3CC[C@@]21C`, for which the fluorescence artifact activation was 0.16%. As to `O=C1NC(=O)N(c2ccc3c(c2)OCO3)C(=O)/C1=C\c1ccc(N2CCCCC2)o1`, the fluorescence artifact activation is 0.37%. Turning to `COC(=O)[C@H]1C[C@@H]1[C@H](NP(=O)(c1ccccc1)c1ccccc1)c1ccccc1`, the fluorescence artifact activation is 0.01%. Turning to `OC12CCCCC1C(c1ccccc1)NCC2` (stereo unspecified), the fluorescence artifact activation is 0.14%.

`CC1=NCCc2c1[nH]c1cc(O)ccc21`: the fluorescence artifact activation was 0.1%. Consider `Nc1ccc2ccc3cccc[n+]3c2c1`, for which the fluorescence artifact activation is 0.21%. Regarding `C[C@]12CCC3C(CC[C@H]4C[C@@H](O)[C@H](O)C[C@]34C)C1CC[C@@H]2O` (stereo partly specified), the fluorescence artifact activation was 4.4%. For `CCN1C(=O)C(=Cc2ccc(N3CCOCC3)o2)C(=O)N(CC)C1=S`, the fluorescence artifact activation is 0.14%. Consider `Cc1cc(C)c(Cn2c(C(=O)O)c(C=O)c3ccccc32)c(C)c1`, for which the fluorescence artifact activation was 0.05%.

Consider `CCN(CC)c1ccc(/C=C/[N+](=O)[O-])cc1`, for which the fluorescence artifact activation was 3.43%.

Consider `NC(=O)c1c(NC(=O)c2ccc(S(=O)(=O)N(CCCl)CCCl)cc2)sc2c1CCCCC2`, for which the fluorescence artifact activation is 0.08%. Consider `CCOc1ccc(N2C(=O)NC(=O)/C(=C\c3ccc(N4CCCCC4)o3)C2=O)cc1`, for which the fluorescence artifact activation was 51.4% (active). Consider `Cc1cc(Cl)ccc1C(=O)C1CCCN(C2CCSCC2)C1` (stereo unspecified), for which the fluorescence artifact activation was 0%. Consider `O=C(O)C1=CC2c3ccccc3C1c1ccccc12`, for which the fluorescence artifact activation is 0.01%. Regarding `Cc1ccccc1N1C(=O)NC(=O)/C(=C/c2ccc(N3CCOCC3)o2)C1=O`, the fluorescence artifact activation is 14.1% (active). In the case of `O=C1NC(=O)C(=Cc2ccc(N3CCOCC3)o2)C(=O)N1`, the fluorescence artifact activation was -0.04%.

Regarding `Cc1cc(N2CCCC2)ccc1C=C(C#N)C#N`, the fluorescence artifact activation was 17.8% (active). In the case of `CCOP(=O)(Cc1cc(C#N)oc1C)OCC`, the fluorescence artifact activation is 0.13%. For `Cc1cccc(N2C(=O)/C(=C/c3ccc(N4CCN(C)CC4)o3)C(=O)NC2=S)c1C`, the fluorescence artifact activation is 0.2%. In the case of `COc1cc(/C=C2/C(=O)NC(=O)N(c3ccc(C)cc3)C2=O)cc(OC)c1OC` it was 0.06%; in that of `COc1ccc2c3c([nH]c2c1)C(C)=NCC3`, 0.04%; in that of `CC1(C)OC(c2ccccc2)=C/C(=C/C=C2C(=O)NC(=O)NC2=O)O1`, 0.3%.

As for `O=c1[nH]c(=S)n(-c2ccc(Br)cc2)c(O)c1C=Nc1ccc(N2CCOCC2)cc1`, the fluorescence artifact activation was 0.07%. Turning to `CC(C)c1ccc(N2C(=O)NC(=O)/C(=C/C=C/c3ccco3)C2=O)cc1`, the fluorescence artifact activation was -0.06%.

In the case of `CCN(CC)c1ccc(/C=C2\C(=O)NC(=S)N(C)C2=O)o1`, the fluorescence artifact activation was 7.26%. For `CN1C(=O)/C(=C/c2ccc(N3CCCCCC3)o2)C(=O)NC1=S`, the fluorescence artifact activation was 1.84%. With `CCC1(C)OC(c2ccccc2)=C/C(=C/C=C2C(=O)NC(=O)NC2=O)O1` (stereo unspecified), the fluorescence artifact activation is 4.44%. In the case of `Nc1c2c(nc3ccccc13)CCN(Cc1ccccc1)C2` it was 26.4% (active); in that of `COc1ccc(N=Nc2c(O)[nH]c(=S)[nH]c2=O)cc1`, 0.58%; in that of `O=Cc1c(C(=O)O)n(Cc2ccc(Cl)cc2)c2ccccc12`, 0.14%.

For the compound `Cc1cc2c(C(F)(F)F)cc(=O)oc2c2c1NCCC2`, the fluorescence artifact activation was 26.6% (active).

On to `CCN(CC)CCCOC(=O)C(OC(C)C)(c1ccccc1)c1ccccc1`, for which the fluorescence artifact activation is 17.1% (active). For `CN1Cc2c(c(C#N)c(N)n(C)c2=S)CC1(C)C`, the fluorescence artifact activation is -0.06%.

`CCCCC(=O)N/N=C/c1c(O)n(CC)c(=S)n(CC)c1=O`: the fluorescence artifact activation is 0.21%.

With `CCN(CC)c1ccc(/C=C2\C(=O)NC(=S)N(c3ccc(OC)cc3OC)C2=O)o1`, the fluorescence artifact activation was 0.1%. `CCOCCCn1c(N)c(C(=O)Nc2sc3c(c2C(=O)OC)CCCC3)c2nc3ccccc3nc21`: the fluorescence artifact activation was 2.92%. Consider `O=[N+]([O-])c1ccc(N2CCCC2)c2ncccc12`, for which the fluorescence artifact activation was 9.73%.

Regarding `CN(C)P(=O)(CCl)Nc1ccccc1` (stereo unspecified), the fluorescence artifact activation is 10%. For `O=C1NC(=S)SC1=Cc1ccc(N(CCCl)CCCl)cc1`, the fluorescence artifact activation is -0.09%. In the case of `O=C1NC(=O)N(c2ccc3c(c2)OCO3)C(=O)/C1=C/c1ccc(N2CCCC2)o1` it was 0.12%; in that of `COCCOC(=O)c1c(N)n(Cc2ccco2)c2nc3ccccc3nc12`, -0.01%. On to `Cc1ccc(/C=C2/Sc3ccc(C(=O)N4CCC5(CC4)OCCO5)cc3NC2=O)cc1`, for which the fluorescence artifact activation was 38.7% (active).

Regarding `O=c1[nH]c(=O)n(Cc2ccc(F)cc2)c(O)c1/C=N/Nc1ccccc1`, the fluorescence artifact activation was 6.04%. With `CN1C(=O)C(=Cc2sc(=O)n(-c3ccccc3)c2N2CCCCC2)C(=O)N(C)C1=O`, the fluorescence artifact activation was -0.07%.

With `Cc1ccc(C)c(Cn2c(C(=O)O)c(C=O)c3ccccc32)c1`, the fluorescence artifact activation is 0.2%. As for `Cc1ccccc1N1C(=O)NC(=O)/C(=C\c2cc(Br)c(N3CCOCC3)o2)C1=O`, the figure is -0.03%. As for `COc1ccc(CC(=O)N2CCN(C)CC2)cc1OC`, the figure is 0.89%; as for `FC(F)(F)c1ccc2c(c1)nnn2C1CCN(Cc2nnnn2Cc2ccccc2)CC1`, 0.25%. As for `CN1C(=O)/C(=C\c2ccc(N3CCCCC3)o2)C(=O)NC1=S`, the figure is 0.13%; as for `COc1ccc(OC)c(-n2c(O)c(C=NCCN3CCNCC3)c(=O)[nH]c2=S)c1`, 3.37%.

For `CN1CCN(c2ccc(/C=C3\C(=O)NC(=S)N(c4cccc(Br)c4)C3=O)o2)CC1`, the fluorescence artifact activation was -0.01%. As to `O=c1cc(C(F)(F)F)c2cc3c4c(c2o1)CCCN4CCC3`, the fluorescence artifact activation is 19.7% (active). As for `CC1=C[C@@H]2c3cccc4[nH]cc(c34)C[C@H]2N(C)C1`, the fluorescence artifact activation was 14.5% (active). In the case of `CCOCCCNC(=O)C1c2cc(OC)c(OC)cc2C(=O)N2CCCCC12` (stereo unspecified) it was 0.42%; in that of `Cc1cc(C=C(C#N)C#N)ccc1N1CCCC1`, 0.79%; in that of `CCCc1cc(=O)oc2cc(OCC(=O)N3C[C@H]4C[C@@H](C3)c3cccc(=O)n3C4)ccc12`, 36.4% (active).

For `C/C(=N\N1CCCCC1c1cccnc1)c1c(O)n(C2CCCCC2)c(=S)[nH]c1=O` (stereo unspecified), the fluorescence artifact activation is 13.8% (active). Consider `COC(=O)C1=C(c2cccc(OC)c2OC)C[C@@H]2CC[C@H]1N2C(=O)NCc1ccco1`, for which the fluorescence artifact activation was 1.08%. In the case of `COc1ccccc1N1C(=O)NC(=O)/C(=C/c2ccc3c4c(cccc24)CC3)C1=O` it was 0.07%; in that of `Cn1c(O)c(/C=C/C=Nc2ccccc2)c(=O)n(C)c1=O`, -0.08%. In the case of `O=c1[nH]c(=O)n(-c2ccccc2)c(O)c1/C=C/C=Nc1ccccc1` it was 0.01%; in that of `C=CCN1C(=O)/C(=C/c2ccc(N3CCOCC3)o2)C(=O)NC1=S`, 5.89%.

Turning to `O=c1[nH]c(=S)n(-c2ccccc2Cl)c(O)c1C=NCCN1CCNCC1`, the fluorescence artifact activation is 660% (active). Turning to `CC(C)C[C@H]1C(=O)N2CCC[C@H]2[C@]2(O)O[C@](NC(=O)[C@@H]3C=C4c5cccc6[nH]cc(c56)C[C@H]4N(C)C3)(C(C)C)C(=O)N12`, the fluorescence artifact activation is 0.12%. With `Cn1c(O)c(/C=C/C=Nc2ccccc2)c(=O)n(C)c1=S`, the fluorescence artifact activation was 5.68%. In the case of `Cc1cc(Cl)nc(N)n1`, the fluorescence artifact activation is 14.3% (active). As for `COCCNC(=O)c1c(N)n(Cc2ccco2)c2nc3ccccc3nc12`, the fluorescence artifact activation is 1.48%. Regarding `CCOC(=O)c1ccccc1C(=O)OCC`, the fluorescence artifact activation was 1510% (active). As for `O=C1NC(=O)N(Cc2ccccc2)C(=O)/C1=C\N1CCCc2ccccc21`, the figure is 2.74%; as for `CCCc1cc(=O)oc2cc(OCC(=O)N3CCC(C(=O)O)(c4ccccc4)CC3)ccc12`, 0.1%. In the case of `COc1cccc2c1C(=O)c1c(O)c3c(c(O)c1C2=O)CC(O)(C(C)=NO)CC3OC1CC(N)C(O)C(C)O1` (stereo unspecified) it was 0.43%. On to `Cn1cc(C=C(C#N)C#N)c2ccccc21`, for which the fluorescence artifact activation is 20% (active).
